Results from ChEMBL document CHEMBL1828595, “A facile four-component sequential protocol in the expedient synthesis of novel 2-aryl-5-methyl-2,3-dihydro-1H-3-pyrazolones in water and their antitubercular evaluation” (2011).
In brackets after ≈: the same amount, converted by molar mass.

How the values were obtained:
Type in all cases: functional
[1] = test system: Mycobacterium tuberculosis; assay: Antitubercular activity against Mycobacterium tuberculosis H37Rv by agar dilution method
Procedure, shortened: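 M. tuberculosis H37Rv on Middlebrook 7H11 agar with OADC, agar dilution per NCCLS-type MIC method, pH 7.4. MIC taken as the lowest concentration inhibiting 99% of bacterial growth, determined in duplicate.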

[2] = test system: Mycobacterium tuberculosis; assay: Ratio of MIC for ciprofloxacin to compound for Mycobacterium tuberculosis H37Rv by agar dilution method
Procedure, shortened: (§1)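 Ratio of reference-drug MIC to test-compound MIC. Both MICs were measured against M. tuberculosis H37Rv by agar dilution on OADC-supplemented Middlebrook 7H11 at pH 7.4, with 99% growth inhibition as endpoint, in duplicate.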

[3] = test system: Mycobacterium tuberculosis; assay: Ratio of MIC for ethambutol to compound for Mycobacterium tuberculosis H37Rv by agar dilution method; procedure, shortened: as §1

Cc1[nH]n(-c2ccccc2)c(=O)c1C(c1ccc(C(C)C)cc1)c1c(O)ccc2ccccc12 (stereo not given)
MIC [1]: 14 µM (≈ 6.28 µg/mL)

Cc1ccc(C(c2c(C)[nH]n(-c3ccc(F)cc3)c2=O)c2c(O)ccc3ccccc23)cc1 (stereo not given)
MIC [1]: 14.2 µM (≈ 6.23 µg/mL)

Cc1[nH]n(-c2ccccc2)c(=O)c1C(c1ccccc1)c1c(O)ccc2ccccc12 (stereo not given)
MIC [1]: 30.8 µM (≈ 12.5 µg/mL)

Cc1[nH]n(-c2ccc(F)cc2)c(=O)c1C(c1ccc(Cl)cc1)c1c(O)ccc2ccccc12 (stereo not given)
MIC [1]: 3.4 µM (≈ 1.56 µg/mL)

Cc1[nH]n(-c2ccc(F)cc2)c(=O)c1C(c1ccc(F)cc1)c1c(O)ccc2ccccc12 (stereo not given)
MIC [1]: 7.1 µM (≈ 3.14 µg/mL)

Cc1[nH]n(-c2ccc(F)cc2)c(=O)c1C(c1ccc(Cl)cc1Cl)c1c(O)ccc2ccccc12 (stereo not given)
Ratio [2]: 2.94 | Ratio [3]: 4.75 | MIC [1]: 1.6 µM (≈ 0.789 µg/mL)

Cc1ccc(C(c2c(C)[nH]n(-c3ccccc3)c2=O)c2c(O)ccc3ccccc23)cc1 (stereo not given)
MIC [1]: 29.7 µM (≈ 12.5 µg/mL)

NNC(=O)c1ccncc1 [ISONIAZID]
MIC [1]: 0.4 µM (≈ 0.0549 µg/mL)

CC[C@@H](CO)NCCN[C@@H](CC)CO [ETHAMBUTOL]
MIC [1]: 7.6 µM (≈ 1.55 µg/mL)

Cc1[nH]n(-c2ccccc2)c(=O)c1C(c1ccc([N+](=O)[O-])cc1)c1c(O)ccc2ccccc12 (stereo not given)
MIC [1]: 6.9 µM (≈ 3.12 µg/mL)

CO[C@H]1/C=C/O[C@@]2(C)Oc3c(C)c(O)c4c(O)c(c(/C=N/N5CCN(C)CC5)c(O)c4c3C2=O)NC(=O)/C(C)=C\C=C\[C@H](C)[C@H](O)[C@@H](C)[C@@H](O)[C@@H](C)[C@H](OC(C)=O)[C@@H]1C [RIFAMPIN]
MIC [1]: 0.1 µM (≈ 0.0823 µg/mL)

Cc1[nH]n(-c2ccc(Cl)cc2)c(=O)c1C(c1ccc(Cl)cc1)c1c(O)ccc2ccccc12 (stereo not given)
MIC [1]: 6.6 µM (≈ 3.14 µg/mL)

Cc1[nH]n(-c2ccc(F)cc2)c(=O)c1C(c1ccc([N+](=O)[O-])cc1)c1c(O)ccc2ccccc12 (stereo not given)
MIC [1]: 3.3 µM (≈ 1.55 µg/mL)

Cc1[nH]n(-c2ccc(F)cc2)c(=O)c1C(c1ccccc1)c1c(O)ccc2ccccc12 (stereo not given)
MIC [1]: 14.7 µM (≈ 6.24 µg/mL)

Cc1[nH]n(-c2ccccc2)c(=O)c1C(c1ccc(Cl)cc1)c1c(O)ccc2ccccc12 (stereo not given)
MIC [1]: 14.1 µM (≈ 6.22 µg/mL)

Cc1[nH]n(-c2ccc(F)cc2)c(=O)c1C(c1cccc([N+](=O)[O-])c1)c1c(O)ccc2ccccc12 (stereo not given)
MIC [1]: 6.7 µM (≈ 3.15 µg/mL)

Cc1[nH]n(-c2ccccc2)c(=O)c1C(c1ccccc1[N+](=O)[O-])c1c(O)ccc2ccccc12 (stereo not given)
MIC [1]: 13.8 µM (≈ 6.23 µg/mL)

COc1ccc(C(c2c(C)[nH]n(-c3ccccc3)c2=O)c2c(O)ccc3ccccc23)cc1 (stereo not given)
MIC [1]: 28.6 µM (≈ 12.5 µg/mL)
